Results on three compounds are retold here after ChEMBL document CHEMBL2390920, “8-Benzamidochromen-4-one-2-carboxylic acids: potent and selective agonists for the orphan G protein-coupled receptor GPR35” (J Med Chem, 2013).

The structures appear in SMILES notation.

Series [1] in a line: Inhibition of PDE (unknown origin). On the set-up: species or system Homo sapiens.
Series [2] concerns the target T1, G-protein coupled receptor 35 (Homo sapiens, UniProt Q9HC97). Briefly: Agonist activity at human GPR35 expressed in CHO cells assessed as induction of beta-arrestin recruitment at 10 uM after 90 mins by beta-galactosidase reporter gene assay relative to zaprinast. Type of series: cell-based. In outline: (§1)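 PathHunter enzyme-fragment complementation in CHO cells stably expressing β-arrestin-EA and tagged human GPR35, seeded at 20000 cells/well the day before. DMSO dilutions were further diluted 1:10 (final DMSO ≤1%). Cells were incubated 90 min, then detection reagent was added and luminescence read after 60 min.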

Series [3] addresses T1, G-protein coupled receptor 35. As to the kind of experiment: Agonist activity at human GPR35 expressed in CHO cells assessed as induction of beta-arrestin recruitment after 90 mins by beta-galactosidase reporter gene assay. Type of series: cell-based. The method, boiled down:
as §1

Series [4] concerns the target G protein-coupled receptor GPR35 (Rattus norvegicus) (UniProt Q33BM1). As to the kind of experiment: Agonist activity at rat GPR35 expressed in CHO cells assessed as induction of beta-arrestin recruitment at 10 uM after 90 mins by beta-galactosidase reporter gene assay relative to zaprinast. Type of series: cell-based. The method, boiled down: (§2)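 Rat GPR35 expressed by transfecting a parental CHO β-arrestin-EA line; cells seeded at 20000/well the day before. Compounds (final DMSO ≤1%) were incubated 90 min, followed by detection reagent and a luminescence read after 60 min.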

In series [5] the target is G protein-coupled receptor GPR35 (Rattus norvegicus, UniProt Q33BM1). As to the kind of experiment: Agonist activity at rat GPR35 expressed in CHO cells assessed as induction of beta-arrestin recruitment after 90 mins by beta-galactosidase reporter gene assay. Type of series: cell-based. In outline:
as §2

Series [6] has as its target G-protein coupled receptor 35 (Mus musculus) (UniProt Q9ES90). Briefly: Agonist activity at mouse GPR35 expressed in CHO cells assessed as induction of beta-arrestin recruitment at 10 uM after 90 mins by beta-galactosidase reporter gene assay relative to zaprinast. Type of series: cell-based. The method, boiled down: (§3)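 Mouse GPR35 introduced by transfection into a CHO β-arrestin-EA line; 20000 cells/well plated the day prior. After 90 min of compound exposure (final DMSO ≤1%), detection reagent was added and luminescence read after 60 min.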

The nature of series [7]: Inhibition of chloride channel (unknown origin). On the set-up: species or system Homo sapiens.
Series [8] concerns the target G-protein coupled receptor 35 (Mus musculus, UniProt Q9ES90). As to the kind of experiment: Agonist activity at mouse GPR35 expressed in CHO cells assessed as induction of beta-arrestin recruitment after 90 mins by beta-galactosidase reporter gene assay. Type of series: cell-based. The method, boiled down:
as §3

Series [9] can be described thus: Stability of the compound in aceronitrile/water at pH 5.5 at 1.2 mM after 4 hrs by LC-MS analysis. Type of series: physicochemical. As to conditions: buffer, pH 5.5, 4 h, 1200 µM. The method, boiled down:
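Compound dissolved at 1.20 mM in 1:1 acetonitrile/water at pH 5.5 with no added acid, base or salt; sample then analysed by LC-MS.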

Series [10] has as its target T2, G-protein coupled receptor 55 (Homo sapiens, UniProt Q9Y2T6). Briefly: Agonist activity at human GPR55 expressed in CHO cells assessed as induction of beta-arrestin recruitment at 10 uM after 90 mins by beta-galactosidase reporter gene assay relative to lysophosphotidylinositol. Type of series: functional, cell-based. The method, boiled down:
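Human GPR55 PathHunter CHO cells, 20000 cells/well seeded the day before, received test compound at 10 µM (final DMSO ≤1%) for 90 min. Detection reagent was then added and luminescence read after 60 min. Signal was normalized to that of 1 µM LPI.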

The species entered for the next series is Homo sapiens. As to the kind of experiment: Selectivity ratio of IC50 for human GPR55 to EC50 for human GPR35.
For series [11], the target named is T1, G-protein coupled receptor 35. Briefly: Agonist activity at human GPR35b expressed in CHO cells assessed as induction of beta-arrestin recruitment at 10 uM after 90 mins by beta-galactosidase reporter gene assay relative to zaprinast. Type of series: cell-based. In outline: (§4)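 CHO β-arrestin-EA parental line transfected with human GPR35b, seeded at 20000 cells/well the day before. Compounds in DMSO were diluted 1:10 in medium or PBS (final DMSO ≤1%). After 90 min of incubation, detection reagent was added and luminescence measured 60 min later. Screening was at 10 µM.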

For series [12], the target named is G-protein coupled receptor 35 (Mus musculus) (UniProt Q9ES90). As to the kind of experiment: Agonist activity at mouse GPR35 expressed in CHO cells assessed as induction of beta-arrestin recruitment at 10 uM after 90 mins by beta-galactosidase reporter gene assay. Type of series: cell-based. In outline:
as §3

Series [13] in a line: Stability of the compound in aceronitrile/water at pH 3.5 at 1.2 mM after 90 mins by LC-MS analysis in presence of acetic acid and ammonium acetate. As to conditions: buffer, pH 3.5, 1.5 h, 1200 µM. Type of series: physicochemical. In outline: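 Compound prepared at 1.20 mM in 1:1 acetonitrile/water adjusted to pH 3.5, containing acetic acid (300 mM) and ammonium acetate (2 mM); sample then analysed by LC-MS.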

The target in series [14] is T2, G-protein coupled receptor 55. Briefly: Antagonist activity at human GPR55 expressed in CHO cells assessed as inhibition of lysophosphotidylinositol-induced beta-arrestin recruitment preincubated for 30 mins followed by lysophosphotidylinositol induction by beta-galactosidase reporter gene assay. Type of series: functional, cell-based. The method, boiled down:
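Human GPR55 PathHunter CHO cells were preincubated 30 min with compound, then stimulated with LPI (final 1 µM). After 90 min, detection reagent was added and luminescence read 60 min later. Screening was at 10 µM; full concentration-inhibition curves were run for selected compounds to give IC50.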

Series [15] deals with T1, G-protein coupled receptor 35. Briefly: Agonist activity at human GPR35b expressed in CHO cells assessed as induction of beta-arrestin recruitment after 90 mins by beta-galactosidase reporter gene assay. Type of series: cell-based. In outline: as §4
The nature of series [16]: Stability of the compound in aceronitrile/water at pH 8 at 1.2 mM after 2 to 4 days by LC-MS analysis in presence of ammonia and ammonium acetate. The settings on record: buffer, pH 8, 1200 µM. Type of series: physicochemical. In outline:
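Solution of compound at 1.20 mM in 1:1 acetonitrile/water at pH 8.0, containing ammonia ([…]) and ammonium acetate (2 mM); sample then analysed by LC-MS.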

Series [17] concerns the target T3, Aryl hydrocarbon receptor (Homo sapiens, UniProt P35869).
T3 sequence (P35869 whole entry): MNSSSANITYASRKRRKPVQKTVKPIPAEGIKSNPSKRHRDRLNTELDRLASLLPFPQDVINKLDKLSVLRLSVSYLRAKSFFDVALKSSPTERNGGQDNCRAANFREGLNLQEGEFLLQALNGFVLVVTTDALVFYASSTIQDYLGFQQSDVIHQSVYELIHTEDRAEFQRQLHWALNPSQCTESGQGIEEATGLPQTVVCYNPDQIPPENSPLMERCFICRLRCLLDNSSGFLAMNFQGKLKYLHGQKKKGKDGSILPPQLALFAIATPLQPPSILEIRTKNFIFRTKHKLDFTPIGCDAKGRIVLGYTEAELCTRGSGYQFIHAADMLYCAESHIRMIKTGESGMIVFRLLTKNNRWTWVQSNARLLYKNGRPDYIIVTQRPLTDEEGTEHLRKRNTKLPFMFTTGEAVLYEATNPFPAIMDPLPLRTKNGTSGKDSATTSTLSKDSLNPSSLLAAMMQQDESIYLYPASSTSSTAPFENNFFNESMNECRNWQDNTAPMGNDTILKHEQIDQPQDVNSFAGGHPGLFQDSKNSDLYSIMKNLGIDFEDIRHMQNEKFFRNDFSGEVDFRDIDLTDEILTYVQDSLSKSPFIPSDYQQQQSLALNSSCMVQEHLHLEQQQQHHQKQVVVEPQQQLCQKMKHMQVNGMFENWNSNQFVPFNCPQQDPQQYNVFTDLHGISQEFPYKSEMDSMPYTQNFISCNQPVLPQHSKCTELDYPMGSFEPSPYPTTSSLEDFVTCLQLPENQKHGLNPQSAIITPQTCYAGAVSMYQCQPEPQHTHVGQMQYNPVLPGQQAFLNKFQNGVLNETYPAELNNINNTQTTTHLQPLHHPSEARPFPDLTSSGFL
As to the kind of experiment: Activation of AHR (unknown origin).

In series [18] the target is Neuronal acetylcholine receptor subunit alpha-7 (Homo sapiens, UniProt P36544). As to the kind of experiment: Inhibition of alpha7 nAChR (unknown origin).
Sequence of Neuronal acetylcholine receptor subunit alpha-7 (P36544 whole entry): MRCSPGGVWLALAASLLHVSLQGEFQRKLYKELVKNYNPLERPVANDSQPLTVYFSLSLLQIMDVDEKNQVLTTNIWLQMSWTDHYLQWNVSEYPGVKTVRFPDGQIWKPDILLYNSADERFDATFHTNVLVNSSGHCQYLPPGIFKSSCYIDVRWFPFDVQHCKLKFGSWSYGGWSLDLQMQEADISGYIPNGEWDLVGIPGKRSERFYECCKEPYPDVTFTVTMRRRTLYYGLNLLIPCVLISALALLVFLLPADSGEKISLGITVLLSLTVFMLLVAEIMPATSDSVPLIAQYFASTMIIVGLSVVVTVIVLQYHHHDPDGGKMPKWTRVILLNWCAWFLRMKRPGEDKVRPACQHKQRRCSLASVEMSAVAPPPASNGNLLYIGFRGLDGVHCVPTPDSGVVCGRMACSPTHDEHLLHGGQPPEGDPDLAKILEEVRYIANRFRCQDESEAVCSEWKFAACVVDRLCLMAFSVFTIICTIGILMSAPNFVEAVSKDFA
Series [19] addresses Glutamate [NMDA] receptor. As to the kind of experiment: Inhibition of NMDA receptor (unknown origin). On the set-up: species or system Homo sapiens.
In series [20] the target is GABA-A receptor; agonist GABA site. As to the kind of experiment: Inhibition of GABAA receptor (unknown origin). Type of series: protein-complex assay, Homo sapiens.
Series [21] can be described thus: Inhibition of AMPA receptor (unknown origin). On the set-up: species or system Homo sapiens.

T1 sequence (Q9HC97 whole entry, the tested form may be a part): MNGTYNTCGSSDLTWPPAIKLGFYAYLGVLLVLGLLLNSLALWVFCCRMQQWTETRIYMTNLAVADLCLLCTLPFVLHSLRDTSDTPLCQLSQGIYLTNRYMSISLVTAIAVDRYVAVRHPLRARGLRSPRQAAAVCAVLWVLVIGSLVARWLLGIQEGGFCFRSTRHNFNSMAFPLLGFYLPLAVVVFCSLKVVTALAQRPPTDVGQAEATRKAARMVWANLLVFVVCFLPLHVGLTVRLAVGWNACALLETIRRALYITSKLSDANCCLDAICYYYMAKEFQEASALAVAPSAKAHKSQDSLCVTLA
Sequence of G protein-coupled receptor GPR35 (Q33BM1 whole entry): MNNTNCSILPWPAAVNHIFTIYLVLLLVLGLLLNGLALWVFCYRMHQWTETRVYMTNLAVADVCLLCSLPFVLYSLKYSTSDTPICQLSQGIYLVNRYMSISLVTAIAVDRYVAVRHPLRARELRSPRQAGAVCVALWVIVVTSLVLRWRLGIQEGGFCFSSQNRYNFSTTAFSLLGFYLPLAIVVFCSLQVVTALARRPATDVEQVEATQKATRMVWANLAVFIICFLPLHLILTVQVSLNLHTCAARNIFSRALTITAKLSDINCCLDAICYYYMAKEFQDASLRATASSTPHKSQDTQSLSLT
T2 sequence (Q9Y2T6 whole entry): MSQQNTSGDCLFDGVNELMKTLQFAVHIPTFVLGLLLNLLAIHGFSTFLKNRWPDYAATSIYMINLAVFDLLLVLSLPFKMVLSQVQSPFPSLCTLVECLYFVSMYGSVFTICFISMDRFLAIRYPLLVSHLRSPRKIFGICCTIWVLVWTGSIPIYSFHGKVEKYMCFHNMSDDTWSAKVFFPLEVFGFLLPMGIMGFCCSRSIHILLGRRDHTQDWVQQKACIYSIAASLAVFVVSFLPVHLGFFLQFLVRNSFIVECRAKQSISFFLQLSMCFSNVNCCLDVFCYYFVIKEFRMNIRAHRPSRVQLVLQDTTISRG
Sequence of G-protein coupled receptor 35 (Mus musculus) (Q9ES90 whole entry): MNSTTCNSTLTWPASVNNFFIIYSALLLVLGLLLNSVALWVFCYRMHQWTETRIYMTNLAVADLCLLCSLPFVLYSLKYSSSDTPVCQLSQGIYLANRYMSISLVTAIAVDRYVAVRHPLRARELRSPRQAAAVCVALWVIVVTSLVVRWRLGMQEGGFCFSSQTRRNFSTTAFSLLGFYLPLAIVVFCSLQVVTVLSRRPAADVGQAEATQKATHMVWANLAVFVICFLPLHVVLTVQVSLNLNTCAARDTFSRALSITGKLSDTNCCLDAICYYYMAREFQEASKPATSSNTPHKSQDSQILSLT
Sequence of G protein-coupled receptor GPR35 (Rattus norvegicus) (Q33BM1 as listed by the source): as the sequence (Q33BM1 whole entry) above
Sequence of G-protein coupled receptor 35 (Mus musculus, UniProt Q9ES90) (Q9ES90 whole entry): as the sequence (Q9ES90 whole entry) above

As to `O=C(O)c1cc(=O)c2c(OCC(O)COc3cccc4oc(C(=O)O)cc(=O)c34)cccc2o1` [CROMOLYN SODIUM], the Ki in [1] is 0.0008 µM. Moreover, the Emax is 119% in series [2], 104% in [4] and 102% in [6]. The EC50 came out at 1.26 µM in series [3], 0.986 µM in [5] and 4.84 µM in series [8]. In addition, half-maximal inhibition in series [7] (IC50) required 5 µM.
`COc1ccc(C(=O)Nc2cc(Br)cc3c(=O)cc(C(=O)O)oc23)cc1`: the Stability entry in [9], in [13] and in [16] was “Stable” throughout. The Emax in series [2] was 121%; in [4], 88%; in series [11] it was 136%. In addition, the Activity in series [10] amounted to 0%; in series [12], 36%. The EC50 in series [3] is 0.0121 µM; in [5], 1.4 µM; in series [15], 0.0221 µM. Also, in the series listed under Homo sapiens, the Ratio IC50/EC50 is greater than 1700. In addition, the IC50 in [14] was determined as 21.7 µM.
In the case of `O=C(O)c1cc(=O)c2ccccc2[nH]1` [TRANSTORINE], the EC50 turned out to be 0.3 µM in series [17], 217 µM in [3] and 66 µM in series [5]. For the same compound, the IC50 in [18] was determined as 7 µM; in series [19], 15 µM; in series [20], 2900 µM; in series [21] it was 10 µM.
